Values after ≈ are worked out from the molar mass of the structure shown.
Assays:
Staphylococcus aureus [1] = test: Induction of membrane disruption in methicillin-sensitive Staphylococcus aureus FDA 209P assessed as increase in K+ efflux after 30 mins; format: functional; settings: 0.5 h, read-out: ED50 (the source's name)
Method in brief: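 S. aureus washed twice and suspended at 2 × 10^9 cells per cm3 in 100 mM choline chloride/50 mM Mops-Tris, pH 7.2, then exposed to compound at 37 °C for 30 min. Released K+ was measured in the centrifuged supernatant with a K+-selective electrode. Melittin (10 µM) defined 100% efflux, and ED50 is the concentration giving 50% efflux.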

Staphylococcus aureus [2] = test: Antibacterial activity against Staphylococcus aureus FDA 209P assessed as decrease in cell viability after 30 mins by colony counting method; format: functional; settings: 0.5 h
Method in brief: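 S. aureus washed twice and suspended at 2 × 10^9 cells per cm3 in 100 mM choline chloride/50 mM Mops-Tris, pH 7.2. Exposed to CD at 37 °C for 30 min. An aliquot was diluted in physiological saline, plated on polypeptone/yeast extract/NaCl agar and incubated overnight at 37 °C. Viability was taken from colony counts; LC50 is the concentration giving 50% viability.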

[3] = Lipophilicity, log P of the compound; format: physicochemical; settings: octanol/water
Staphylococcus aureus [4] = test: Antibacterial activity against methicillin-sensitive Staphylococcus aureus FDA 209P after 20 hrs by liquid microdilution method; format: functional
Method in brief: (§1)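 Two-fold serial dilutions of compound in Mueller–Hinton broth, inoculated with 1 × 10^4 cells and cultured at 37 °C for 20 h in microtiter wells.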

Bacillus subtilis = test: Antibacterial activity against drug-sensitive Bacillus subtilis 168 after 20 hrs by liquid microdilution method; format: functional; settings: subsp. subtilis str. 168, 20 h; method in brief: as §1
Escherichia coli = test: Antibacterial activity against drug-sensitive Escherichia coli K-12 W3110 after 20 hrs by liquid microdilution method; format: functional; settings: K-12 substr. W3110, 20 h; method in brief: as §1
Salmonella typhimurium = test: Antibacterial activity against drug-sensitive Salmonella typhimurium LT2 after 20 hrs by liquid microdilution method; format: functional, Salmonella enterica subsp. enterica serovar Typhimurium; settings: Salmonella enterica, LT2, 20 h; method in brief: as §1
Pseudomonas aeruginosa = test: Antibacterial activity against drug-sensitive Pseudomonas aeruginosa PAO1 after 20 hrs by liquid microdilution method; format: functional; settings: PAO1, 20 h; method in brief: as §1
[5] = Hemolytic activity in rabbit RBC at 50 uM after 20 mins relative to control; format: ADME, cell-based, Oryctolagus cuniculus, Erythrocyte; settings: rabbit red blood cells (erythrocytes), read-out: Activity
Method in brief: (§2)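 Rabbit erythrocytes suspended in 150 mM NaCl/10 mM Hepes-NaOH, pH 7.4, at 0.5% hematocrit (final) and incubated with compound at 37 °C. The table footnote gives 20 min; the methods section gives 30 min. Hemolysis was read as absorbance at 540 nm, with 50 µM lysolecithin defining 100% hemolysis.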

[6] = Hemolytic activity in rabbit RBC at 20 uM after 20 mins relative to control; format: ADME, cell-based, Oryctolagus cuniculus, Erythrocyte; settings: rabbit red blood cells (erythrocytes), read-out: Activity; method in brief: as §2
[7] = Hemolytic activity in rabbit RBC at 10 uM after 20 mins relative to control; format: ADME, cell-based, Oryctolagus cuniculus, Erythrocyte; settings: rabbit red blood cells (erythrocytes), read-out: Activity; method in brief: as §2
[8] = Hemolytic activity in rabbit RBC at 5 uM after 20 mins relative to control; format: ADME, cell-based, Oryctolagus cuniculus, Erythrocyte; settings: rabbit red blood cells (erythrocytes), read-out: Activity; method in brief: as §2
[9] = Hemolytic activity in rabbit RBC at 2 uM after 20 mins relative to control; format: ADME, cell-based, Oryctolagus cuniculus, Erythrocyte; settings: rabbit red blood cells (erythrocytes), read-out: Activity; method in brief: as §2
[10] = Hemolytic activity in rabbit RBC at 1 uM after 20 mins relative to control; format: ADME, cell-based, Oryctolagus cuniculus, Erythrocyte; settings: rabbit red blood cells (erythrocytes), read-out: Activity; method in brief: as §2
Staphylococcus aureus [11] = test: Antibacterial activity against methicillin-resistant Staphylococcus aureus MS29202 after 18 to 20 hrs by agar dilution method; format: functional
Method in brief: (§3)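 Agar dilution per CLSI. Overnight broth cultures were diluted 100-fold, and one loopful (about 10^5 to 10^4 CFU) was spotted onto agar plates containing the CD. Growth was scored after 18–20 h at 37 °C. MIC values are in µM.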

Streptococcus agalactiae = test: Antibacterial activity against drug-resistant Streptococcus agalactiae B1 after 18 to 20 hrs by agar dilution method; format: functional; method in brief: as §3
Enterococcus faecium = test: Antibacterial activity against drug-resistant Enterococcus faecium MS29120 after 18 to 20 hrs by agar dilution method; format: functional; method in brief: as §3
Enterococcus faecalis [12] = test: Antibacterial activity against drug-resistant Enterococcus faecalis MS29030 after 18 to 20 hrs by agar dilution method; format: functional; method in brief: as §3
Enterococcus faecalis [13] = test: Antibacterial activity against vancomycin-resistant Enterococcus faecalis MS29016 after 18 to 20 hrs by agar dilution method; format: functional; method in brief: as §3

SMILES | EC50 (Staphylococcus aureus [1]) | LC50 (Staphylococcus aureus [2]) | logP [3] | MIC (Staphylococcus aureus [4]) | MIC (Bacillus subtilis) | MIC (Escherichia coli) | MIC (Salmonella typhimurium) | MIC (Pseudomonas aeruginosa) | hemolysis at 20 min, 50 µM [5] | hemolysis at 20 min, 20 µM [6] | hemolysis at 20 min, 10 µM [7] | hemolysis at 20 min, 5 µM [8] | hemolysis at 20 min, 2 µM [9] | hemolysis at 20 min, 1 µM [10] | MIC (Staphylococcus aureus [11]) | MIC (Streptococcus agalactiae) | MIC (Enterococcus faecium) | MIC (Enterococcus faecalis [12]) | MIC (Enterococcus faecalis [13])
OC[C@H]1O[C@@H]2O[C@H]3[C@H](O)[C@@H](O)[C@@H](O[C@H]4[C@H](O)[C@@H](O)[C@@H](O[C@H]5[C@H](O)[C@@H](O)[C@@H](O[C@H]6[C@H](O)[C@@H](O)[C@@H](O[C@H]7[C@H](O)[C@@H](O)[C@@H](O[C@H]8[C@H](O)[C@@H](O)[C@@H](O[C@H]1[C@H](O)[C@H]2O)O[C@@H]8CO)O[C@@H]7CO)O[C@@H]6CO)O[C@@H]5CO)O[C@@H]4CO)O[C@@H]3CO [BETADEX] | > 50 µM | > 50 µM | – | – | – | – | – | – | – | – | – | – | – | – | – | – | – | – | –
CCCCCNCc1cn(C[C@H]2O[C@@H]3O[C@H]4[C@H](O)[C@@H](O)[C@@H](O[C@H]5[C@H](O)[C@@H](O)[C@@H](O[C@H]6[C@H](O)[C@@H](O)[C@@H](O[C@H]7[C@H](O)[C@@H](O)[C@@H](O[C@H]8[C@H](O)[C@@H](O)[C@@H](O[C@H]9[C@H](O)[C@@H](O)[C@@H](O[C@H]2[C@H](O)[C@H]3O)O[C@@H]9Cn2cc(CNCCCCC)nn2)O[C@@H]8Cn2cc(CNCCCCC)nn2)O[C@@H]7Cn2cc(CNCCCCC)nn2)O[C@@H]6Cn2cc(CNCCCCC)nn2)O[C@@H]5Cn2cc(CNCCCCC)nn2)O[C@@H]4Cn2cc(CNCCCCC)nn2)nn1 | 20 µM | 20 µM | -0.48 | 3 to 5 µM (≈ 6.56 to 10.9 µg/mL) | 1 µM (≈ 2.19 µg/mL) | 43 µM (≈ 94 µg/mL) | > 43 µM | > 43 µM | 1% | 0% | 0% | 1% | 0% | 0% | 21 µM (≈ 45.9 µg/mL) | 3 µM (≈ 6.56 µg/mL) | 21 µM (≈ 45.9 µg/mL) | > 43 µM | > 43 µM
CC(C)CCNCc1cn(C[C@H]2O[C@@H]3O[C@H]4[C@H](O)[C@@H](O)[C@@H](O[C@H]5[C@H](O)[C@@H](O)[C@@H](O[C@H]6[C@H](O)[C@@H](O)[C@@H](O[C@H]7[C@H](O)[C@@H](O)[C@@H](O[C@H]8[C@H](O)[C@@H](O)[C@@H](O[C@H]9[C@H](O)[C@@H](O)[C@@H](O[C@H]2[C@H](O)[C@H]3O)O[C@@H]9Cn2cc(CNCCC(C)C)nn2)O[C@@H]8Cn2cc(CNCCC(C)C)nn2)O[C@@H]7Cn2cc(CNCCC(C)C)nn2)O[C@@H]6Cn2cc(CNCCC(C)C)nn2)O[C@@H]5Cn2cc(CNCCC(C)C)nn2)O[C@@H]4Cn2cc(CNCCC(C)C)nn2)nn1 | – | – | -0.57 | 3 to 5 µM (≈ 6.56 to 10.9 µg/mL) | 1 µM (≈ 2.19 µg/mL) | > 43 µM | > 43 µM | > 43 µM | 0% | 0% | 0% | 0% | 0% | 0% | 21 µM (≈ 45.9 µg/mL) | 11 µM (≈ 24.1 µg/mL) | 21 µM (≈ 45.9 µg/mL) | > 43 µM | > 43 µM
O[C@@H]1[C@@H](O)[C@H]2O[C@H]3[C@H](O)[C@@H](O)[C@@H](O[C@H]4[C@H](O)[C@@H](O)[C@@H](O[C@H]5[C@H](O)[C@@H](O)[C@@H](O[C@H]6[C@H](O)[C@@H](O)[C@@H](O[C@H]7[C@H](O)[C@@H](O)[C@@H](O[C@H]8[C@H](O)[C@@H](O)[C@@H](O[C@@H]1[C@@H](Cn1cc(CNCCc9ccccc9)nn1)O2)O[C@@H]8Cn1cc(CNCCc2ccccc2)nn1)O[C@@H]7Cn1cc(CNCCc2ccccc2)nn1)O[C@@H]6Cn1cc(CNCCc2ccccc2)nn1)O[C@@H]5Cn1cc(CNCCc2ccccc2)nn1)O[C@@H]4Cn1cc(CNCCc2ccccc2)nn1)O[C@@H]3Cn1cc(CNCCc2ccccc2)nn1 | – | – | -0.13 | 3 to 5 µM (≈ 7.27 to 12.1 µg/mL) | 3 µM (≈ 7.27 µg/mL) | 10 µM (≈ 24.2 µg/mL) | 10 µM (≈ 24.2 µg/mL) | 10 µM (≈ 24.2 µg/mL) | 40% | 23% | 12% | 7% | 3% | 3% | 20 µM (≈ 48.5 µg/mL) | 10 µM (≈ 24.2 µg/mL) | 20 µM (≈ 48.5 µg/mL) | 40 µM (≈ 97 µg/mL) | 40 µM (≈ 97 µg/mL)
O[C@@H]1[C@@H](O)[C@H]2O[C@H]3[C@H](O)[C@@H](O)[C@@H](O[C@H]4[C@H](O)[C@@H](O)[C@@H](O[C@H]5[C@H](O)[C@@H](O)[C@@H](O[C@H]6[C@H](O)[C@@H](O)[C@@H](O[C@H]7[C@H](O)[C@@H](O)[C@@H](O[C@H]8[C@H](O)[C@@H](O)[C@@H](O[C@@H]1[C@@H](Cn1cc(CNCC9CCCC9)nn1)O2)O[C@@H]8Cn1cc(CNCC2CCCC2)nn1)O[C@@H]7Cn1cc(CNCC2CCCC2)nn1)O[C@@H]6Cn1cc(CNCC2CCCC2)nn1)O[C@@H]5Cn1cc(CNCC2CCCC2)nn1)O[C@@H]4Cn1cc(CNCC2CCCC2)nn1)O[C@@H]3Cn1cc(CNCC2CCCC2)nn1 | – | – | -0.58 | 1 to 5 µM (≈ 2.27 to 11.4 µg/mL) | 21 µM (≈ 47.7 µg/mL) | 21 µM (≈ 47.7 µg/mL) | > 42 µM | > 42 µM | 8% | 2% | 1% | 1% | 1% | 2% | 21 µM (≈ 47.7 µg/mL) | 10 µM (≈ 22.7 µg/mL) | 21 µM (≈ 47.7 µg/mL) | > 42 µM | > 42 µM
NC(CC1CCCCC1)c1cn(C[C@H]2O[C@@H]3O[C@H]4[C@H](O)[C@@H](O)[C@@H](O[C@H]5[C@H](O)[C@@H](O)[C@@H](O[C@H]6[C@H](O)[C@@H](O)[C@@H](O[C@H]7[C@H](O)[C@@H](O)[C@@H](O[C@H]8[C@H](O)[C@@H](O)[C@@H](O[C@H]9[C@H](O)[C@@H](O)[C@@H](O[C@H]2[C@H](O)[C@H]3O)O[C@@H]9Cn2cc(C(N)CC3CCCCC3)nn2)O[C@@H]8Cn2cc(C(N)CC3CCCCC3)nn2)O[C@@H]7Cn2cc(C(N)CC3CCCCC3)nn2)O[C@@H]6Cn2cc(C(N)CC3CCCCC3)nn2)O[C@@H]5Cn2cc(C(N)CC3CCCCC3)nn2)O[C@@H]4Cn2cc(C(N)CC3CCCCC3)nn2)nn1 (some centres undefined) | – | – | -0.35 | 10 µM (≈ 23.7 µg/mL) | 3 µM (≈ 7.11 µg/mL) | 10 µM (≈ 23.7 µg/mL) | 10 µM (≈ 23.7 µg/mL) | 20 µM (≈ 47.4 µg/mL) | 118% | 117% | 107% | 89% | 31% | 13% | 20 µM (≈ 47.4 µg/mL) | 20 µM (≈ 47.4 µg/mL) | 20 µM (≈ 47.4 µg/mL) | 40 µM (≈ 94.8 µg/mL) | 20 µM (≈ 47.4 µg/mL)

Reference: ChEMBL document CHEMBL4257484, “Membrane-active antimicrobial poly(amino-modified alkyl) β-cyclodextrins synthesized via click reactions” (Medchemcomm, 2018)
